The subject of data set [1] is THP-1. The experiment in a line: Induction of TNFalpha expression in human THP1 cells after 18 hrs by ELISA. It counts as functional, cell-based. An outline of the steps:
(§1)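 THP-1 cells in RPMI-1640 with 2 mM L-glutamine, antibiotics, 10% FCS; 10⁵ cells/well differentiated with 200 nM TPA for 24 h. Non-adherent cells washed off, 1 h recovery, then stimulated 18 h at indicated concentrations; E. coli Re-LPS or O111:B4 LPS as reference. DMSO stocks diluted in medium, final DMSO ≤0.01%. Supernatants assayed by ELISA.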

The subject of data set [2] is THP-1. The experiment in a line: Induction of IL8 expression in human THP1 cells after 18 hrs by ELISA. It counts as functional, cell-based. An outline of the steps: as §1
(In general: An ELISA detects its analyte on a solid surface through an enzyme-linked reagent.)

The test system of data set [3] is THP-1. The experiment in a line: Induction of MCP1 expression in human THP1 cells after 18 hrs by ELISA. It counts as functional, cell-based. An outline of the steps: as §1
In data set [4] the target is Toll-like receptor 4 (Homo sapiens) (UniProt O00206). The experiment in a line: Agonist activity at human TLR4 in human THP1 cells assessed as induction of MyD88 signaling after 18 hrs by ELISA. The conditions noted are these: THP-1. It counts as cell-based. An outline of the steps: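 THP-1 cells were seeded at 10⁵ per well and differentiated to macrophage-like cells with 200 nM TPA for 24 h. Non-adherent cells were washed off, and the remainder rested 1 h in fresh complete RPMI with 10% FCS. Cells were then stimulated for 18 h, and TNF-α, IL-8 and MCP-1 in the supernatants were measured by ELISA.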

Data set [5] is described as follows: Induction of TNFalpha level in C57BL/6J mouse BMDM at 1 nM after 16 hrs by ELISA. It counts as functional. The procedure, abridged: (§2)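 C57BL/6J bone marrow cells were differentiated 6 days with 40 ng/mL M-CSF in RPMI with 20% FBS, then seeded at 1 × 10⁶ cells/mL in RPMI with 10% FBS. After 24 h, cells were stimulated for 16 h, with nM concentrations based on compound MW. Supernatant cytokines were measured by ELISA.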

A short description of data set [6]: Induction of IL-6 level in C57BL/6J mouse BMDM at 1 nM after 16 hrs by ELISA. It counts as functional. An outline of the steps:
as §2

Data set [7] is described as follows: Cytotoxicity against human DC by propidium iodide staining. The procedure, abridged: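 Immature monocyte-derived DCs were stimulated with compound across a wide concentration range, and cytotoxicity was assessed by propidium iodide staining.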
Data set [8] has as its system BMDM. The experiment in a line: Induction of IL-6 level in C57BL/6J mouse BMDM after 16 hrs by ELISA. It counts as functional. An outline of the steps: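 Bone marrow flushed from femur and tibia, erythrocytes lysed (0.88% ammonium chloride, 15 min, 37 °C), differentiated 6 days in RPMI/20% FBS with 40 ng/mL M-CSF. Replated at 1 × 10⁶ cells/mL in RPMI/10% FBS, stimulated after 24 h for 16 h. Nanomolar doses calculated from MW. DMSO stocks diluted in medium, final DMSO ≤0.01%. Supernatant IL-6 by ELISA.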

The species entered for data set [9] is Homo sapiens. Kind of data set: Induction of IL6 release in human DC at 1 ng/ml by Luminex.
Data set [10] is filed under the species Homo sapiens. Kind of data set: Induction of IL12 release in human DC at 1 ng/ml by Luminex.
For data set [11], the species on record is Homo sapiens. Kind of data set: Induction of IL10 release in human DC at 1 ng/ml by Luminex.
For data set [12], the species on record is Homo sapiens. The experiment in a line: Induction of TNFalpha release in human DC at 1 ng/ml by Luminex.
A short description of data set [13]: Induction of human DC maturation assessed as upregulation of CD86 at 10 ng/ml after 24 hrs by flow cytometry. It counts as functional. (In flow cytometry, cells or beads pass a laser one at a time.)
The target in data set [14] is Toll-like receptor 4 (Homo sapiens) (UniProt O00206). Kind of data set: Agonist activity at human TLR4 expressed in HEK293 cells coexpressed with human MD2/CD14 assessed as activation of NFkappaB signaling at 10 ng/ml after 20 to 24 hrs by NFkappaB reporter assay. The data set is classed as cell-based. An outline of the steps: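 HEK-Blue hTLR4 cells (HEK293 co-transfected with hTLR4/MD-2/CD14), 25000 per well, were stimulated with compound diluted in DMEM with 10% FCS (final DMSO ≤0.005–0.01%) for 20–24 h at 37 °C, 5% CO2. Secreted SEAP in the supernatant was read with QUANTI-Blue at 650 nm. Data were pooled from n = 3 independent experiments, SEM.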
In general terms: Reporter assays use an easily measured gene product as a stand-in for the process of interest.

Data set [15] in a line: Induction of human DC maturation assessed as upregulation of MHC class 1 at 10 ng/ml after 24 hrs by flow cytometry. It counts as functional.
Data set [16] can be described thus: Induction of human DC maturation assessed as upregulation of MHC class 2 at 10 ng/ml after 24 hrs by flow cytometry. It counts as functional.

Activity calls are given as the source filed them. No cut-off for these calls is given here.

Data on four compounds can be found in ChEMBL document CHEMBL3352425, “Development of αGlcN(1↔1)αMan-based lipid A mimetics as a novel class of potent Toll-like receptor 4 agonists” (J Med Chem, 2014).

Toll-like receptor 4 (Homo sapiens), sequence (O00206 whole entry): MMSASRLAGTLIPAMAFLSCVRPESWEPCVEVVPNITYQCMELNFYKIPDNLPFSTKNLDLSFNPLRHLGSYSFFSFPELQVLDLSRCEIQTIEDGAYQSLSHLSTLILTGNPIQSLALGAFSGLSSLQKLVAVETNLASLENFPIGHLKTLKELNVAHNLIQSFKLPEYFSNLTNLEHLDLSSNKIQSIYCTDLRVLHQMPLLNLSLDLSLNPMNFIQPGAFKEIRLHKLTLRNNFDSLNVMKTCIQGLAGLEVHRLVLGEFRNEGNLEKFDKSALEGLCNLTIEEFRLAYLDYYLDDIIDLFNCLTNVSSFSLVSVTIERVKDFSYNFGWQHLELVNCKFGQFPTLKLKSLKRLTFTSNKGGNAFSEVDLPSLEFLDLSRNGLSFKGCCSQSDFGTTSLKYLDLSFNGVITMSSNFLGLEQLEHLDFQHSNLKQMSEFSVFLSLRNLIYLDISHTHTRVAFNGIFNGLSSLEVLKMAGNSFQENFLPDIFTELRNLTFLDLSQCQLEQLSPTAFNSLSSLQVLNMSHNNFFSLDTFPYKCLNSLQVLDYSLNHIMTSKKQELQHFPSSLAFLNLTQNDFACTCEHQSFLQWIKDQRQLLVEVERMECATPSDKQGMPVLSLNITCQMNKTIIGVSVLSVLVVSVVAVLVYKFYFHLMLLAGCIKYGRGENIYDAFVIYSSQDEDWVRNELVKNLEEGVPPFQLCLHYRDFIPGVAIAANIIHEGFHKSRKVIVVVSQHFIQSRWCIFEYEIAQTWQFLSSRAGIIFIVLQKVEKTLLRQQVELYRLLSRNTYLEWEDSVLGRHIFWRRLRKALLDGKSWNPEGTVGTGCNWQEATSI

With `CCCCCCCCCCCCCC(=O)O[C@H](CCCCCCCCCCC)CC(=O)O[C@@H]1[C@@H](NC(=O)C[C@@H](CCCCCCCCCCC)OC(=O)CCCCCCCCCCC)[C@@H](O[C@H]2O[C@H](COP(=O)(O)O)[C@@H](OC(=O)C[C@H](CCCCCCCCCCC)OC(=O)CCCCCCCCC)[C@H](O)[C@@H]2OC)O[C@H](CO)[C@H]1OP(=O)(O)O`, the Activity result in data set [1] was “Dose-dependent effect”; in data set [2], “Dose-dependent effect”; in data set [5], 4000 pg/mL; in [6] it was 1500 pg/mL; in data set [7] it was “Non-toxic”. Further, the result in [3] and in [4] was Active.

Take `CCCCCCCCCCCCCC(=O)O[C@H](CCCCCCCCCCC)CC(=O)N[C@H]1[C@H](OC[C@H]2O[C@H](OP(=O)(O)O)[C@H](NC(=O)C[C@H](O)CCCCCCCCCCC)[C@@H](OC(=O)C[C@H](O)CCCCCCCCCCC)[C@@H]2O)O[C@H](CO)[C@@H](OP(=O)(O)O)[C@@H]1OC(=O)C[C@@H](CCCCCCCCCCC)OC(=O)CCCCCCCCCCCCC`: the Activity in data set [5] worked out at 2000 pg/mL.

`CCCCCCCCCCCCCC(=O)O[C@H](CCCCCCCCCCC)CC(=O)O[C@@H]1[C@@H](NC(=O)C[C@@H](CCCCCCCCCCC)OC(=O)CCCCCCCCCCC)[C@@H](O[C@H]2O[C@H](CO)[C@@H](OC(=O)C[C@H](CCCCCCCCCCC)OC(=O)CCCCCCCCCCC)[C@H](O)[C@@H]2OC)O[C@H](CO)[C@H]1OP(=O)(O)O`: the result in data set [1], in data set [2], in data set [3], in data set [9], in data set [10] and in data set [11] was inactive. The result in data set [12] was inactive. Further, the Activity was 500 pg/mL in [5], “Dose-dependent effect” in data set [8] and “Non-toxic” in data set [7].

For `CCCCCCCCCCCCCC(=O)O[C@H](CCCCCCCCCCC)CC(=O)O[C@@H]1[C@@H](NC(=O)C[C@@H](CCCCCCCCCCC)OC(=O)CCCCCCCCCCC)[C@@H](O[C@H]2O[C@H](COP(=O)(O)O)[C@@H](OC(=O)C[C@H](CCCCCCCCCCC)OC(=O)CCCCCCCCCCC)[C@H](O)[C@@H]2OC)O[C@H](CO)[C@H]1OP(=O)(O)O`, the result in [13], in data set [14], in [3], in data set [4], in data set [15] and in [16] was Active. The result in data set [9], in data set [10], in data set [11] and in data set [12] was Active. Besides, the Activity result in [1] was “Dose-dependent effect”; in [2], “Dose-dependent effect”; in data set [5] it was 4000 pg/mL; in data set [6], 1500 pg/mL; in data set [7], “Non-toxic”.
